# Measured values as given in ChEMBL document CHEMBL1123879, “Synthesis and antiarrhythmic activity of novel 3-alkyl-1-[omega-[4-[(alkylsulfonyl)amino]phenyl]-omega- hydroxyalkyl]-1H-imidazolium salts and related compounds” (J Med Chem, 1987).
# Assays:
# Canis familiaris [1] = species: Canis familiaris; assay: (§1) Concentration that causes 20% increase in functional refractory period (FRP) was determined on isolated canine ventricular muscle fibers; parameters: species or system Canis lupus familiaris, Muscle tissue
# Summary of the method: (§2)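 Canine right ventricular papillary muscle strips superfused with O2/CO2-gassed saline at 36 ± 0.5 °C. Bipolar electrogram recording. Stimulated at 4× diastolic threshold (2 ms pulses), equilibrated 60 min. FRP measured at 1000 ms cycle length by S2 after every tenth S1 at shortening intervals. Cumulative concentrations; one compound per strip, with vehicle controls. Readout is concentration giving a 20% FRP change, or maximal change; log mean with 90% CI when n > 2.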
# Canis familiaris [2] = species: Canis familiaris; assay: Maximum observed change in ADP95 from control value was determined in isolated canine cardiac uM; assay type: functional
# Summary of the method: (§3)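 Canine cardiac Purkinje fibres in gassed physiological saline (95% O2–5% CO2, pH 7.35–7.40) at 36 ± 0.5 °C. Paced at 1.0 Hz with 2 ms pulses at twice diastolic threshold. Intracellular microelectrode recording after up to 1 h of stabilisation; 30 min exposure per concentration; one compound per fibre, with vehicle controls. Readout is concentration giving a 20% change in APD95, or maximal APD95 change; log mean with 90% CI when n > 2.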
# Canis familiaris [3] = species: Canis familiaris; assay: Maximum observed change in FRP from control was determined in isolated canine ventricular muscle fibers at a concentration of 100 uM; assay type: functional, Canis lupus familiaris, Muscle tissue; summary of the method: as §2
# Canis familiaris [4] = species: Canis familiaris; assay: (§4) Concentration that causes 20% increase in ADP95 (action potential duration at 95% repolarization) was determined on isolated canine cardiac Purkinje fibers; assay type: functional; details: Canis lupus familiaris; Purkinje fiber; summary of the method: as §3
# Canis familiaris [5] = species: Canis familiaris; assay: as §4; assay type: functional, Canis lupus familiaris, Purkinje fiber; summary of the method: as §3
# Canis familiaris [6] = species: Canis familiaris; assay: as §1; details: Canis lupus familiaris; Muscle tissue; summary of the method: as §2
# Canis familiaris [7] = assay: In vivo intraduodenal activity in mongrel dogs was assessed by % change in heart rate (10 mg/kg administered intradermally); assay type: functional, Canis lupus familiaris; details: in the assay text read “intraduodenally” for “intradermally”
# Summary of the method: (§5)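 Healthy dogs (8–20 kg) of either sex, pentobarbital 30 mg/kg iv, ventilated, temperature held at 36 ± 0.5 °C. Compound given intraduodenally as suspension in 0.5% tragacanth. HR, BP and FRP measured at 45 min postdose; second dose if FRP/conduction change below 12%. Active dose means FRP change ≥ 12%; HR and BP given as % change, mean ± SEM.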
# Canis familiaris [8] = assay: In vivo intraduodenal activity in mongrel dogs was assessed by % change in blood pressure (10 mg/kg administered intradermally); assay type: functional, Canis lupus familiaris, Artery; details: in the assay text read “intraduodenally” for “intradermally”; summary of the method: as §5
# Canis familiaris [9] = assay: In vivo intraduodenal activity in mongrel dogs was assessed by percent change in heart rate at active dose of 30 mg/kg, administered intradermally; assay type: functional, Canis lupus familiaris; details: in the assay text read “intraduodenally” for “intradermally”; summary of the method: as §5
# Canis familiaris [10] = assay: In vivo antiarrhythmic efficacy in a programmed electrical stimulation (PES) model of mongrel dogs reported as number of animals effective at dose range of 0.1-10 mg/kg.; assay type: functional, Canis lupus familiaris, Heart
# Summary of the method: (§6)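 Mongrel dogs (8–17 kg) with two-stage LAD occlusion 24 h earlier, anesthetized with thiopental 15 mg/kg and ventilated; open chest. PES induces SVT/VF; two control arrhythmias 30 min apart. Compound given as 10-min iv infusion, PES repeated 20 min later, dose escalated while still inducible; noninducibility counts as effective. HR and BP reported as % change at effective dose, mean ± SEM.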
# Canis familiaris [11] = assay: In vivo antiarrhythmic efficacy in PES model of mongrel dogs expressed as percent change in blood pressure at iv dose range of 0.1-10 mg/kg.; assay type: functional, Canis lupus familiaris; details: in the assay text read “1.0-10 mg/kg” for “0.1-10 mg/kg”; summary of the method: as §6
# Canis familiaris [12] = assay: In vivo intraduodenal activity in mongrel dogs was assessed by percent change in blood pressure at active dose of 30 mg/kg, administered intradermally; assay type: functional, Canis lupus familiaris, Artery; details: in the assay text read “intraduodenally” for “intradermally”; summary of the method: as §5
# Canis familiaris [13] = assay: In vivo antiarrhythmic efficacy in a programmed electrical stimulation (PES) model of mongrel dogs expressed as minimum effect dose (iv) at iv dose range of 0.1-10 mg/kg.; assay type: functional, Canis lupus familiaris, Heart; summary of the method: as §6
# Canis familiaris [14] = assay: In vivo antiarrhythmic efficacy in a programmed electrical stimulation (PES) model of mongrel dogs expressed as percent change in blood pressure at iv dose range of 0.1-10 mg/kg.; assay type: functional, Canis lupus familiaris; summary of the method: as §6
# Canis familiaris [15] = assay: In vivo antiarrhythmic efficacy in a programmed electrical stimulation (PES) model of mongrel dogs expressed as percent change in heart rate at iv dose range of 0.1-10 mg/kg.; assay type: functional, Canis lupus familiaris; summary of the method: as §6
# Canis familiaris [16] = species: Canis familiaris; assay: Concentration that causes 20% increase in ADP95 (action potential duration at 95% repolarization) was determined on isolated canine cardiac Purkinje fibers at a dose range of 0.01-10 uM; assay type: functional, Canis lupus familiaris, Purkinje fiber; summary of the method: as §3
# [17] = Canis lupus familiaris, Muscle tissue
structure (smiles),measurement,setting,value
Cc1c(C)[n+](C)c(C)n1CC(=O)c1ccc(NS(C)(=O)=O)cc1.[Cl-],Activity,Canis familiaris [1],15.8 µM
same,Max delta APD95,Canis familiaris [2]; Canis lupus familiaris,Minimal effects
same,Max delta FRP,Canis familiaris [3],26%
same,Activity,Canis familiaris [4],Not recorded
CC[n+]1ccn(CC(O)c2ccc(NS(C)(=O)=O)cc2)c1.[Cl-] (configuration not stated),Activity,Canis familiaris [1],28.2 µM
same,Activity,Canis familiaris [5],6.2 µM
same,Max delta APD95,Canis familiaris [2],65%
same,Max delta FRP,Canis familiaris [3],26%
CC(C)[n+]1ccn(CC(=O)c2ccc(NS(C)(=O)=O)cc2)c1.[Cl-],Activity,Canis familiaris [6],Not recorded
same,Max delta APD95,Canis familiaris [2]; Canis lupus familiaris,Minimal effects
same,Max delta FRP,Canis familiaris [3],14%
same,Activity,Canis familiaris [4],Not recorded
CCCCCCC[n+]1ccn(CC(O)c2ccc(NS(C)(=O)=O)cc2)c1.O=P([O-])(O)O (configuration not stated),Activity,Canis familiaris [1],9 µM
same,Activity,Canis familiaris [5],2.8 µM
same,Max delta APD95,Canis familiaris [2],50%
same,Max delta FRP,Canis familiaris [3],24%
same,Heart rate,Canis familiaris [7],-10%
same,Blood pressure,Canis familiaris [8],6%
Cc1n(CC(=O)c2ccc(NS(C)(=O)=O)cc2)cc[n+]1C.[Cl-],Activity,Canis familiaris [1],14.7 µM
same,Activity,Canis familiaris [5],24.8 µM
same,Max delta APD95,Canis familiaris [2],33%
same,Max delta FRP,Canis familiaris [3],32%
CC(C)[n+]1ccn(CC(O)c2ccc(NS(C)(=O)=O)cc2)c1 (configuration not stated),Activity,Canis familiaris [6],Not recorded
same,Max delta APD95,Canis familiaris [2]; Canis lupus familiaris,Minimal effects
same,Activity,Canis familiaris [4],Not recorded
C[n+]1ccn(CC(O)c2ccc(NS(=O)(=O)C(F)(F)F)cc2)c1 (configuration not stated),Activity,Canis familiaris [6],Not recorded
same,Max delta APD95,Canis familiaris [2]; Canis lupus familiaris,Minimal effects
same,Max delta FRP,Canis familiaris [3]; [17],Minimal effects
same,Activity,Canis familiaris [4],Not recorded
C[n+]1ccn(CCc2ccc(NS(C)(=O)=O)cc2)c1.[I-],Activity,Canis familiaris [1],10 µM
same,Activity,Canis familiaris [5],2.6 µM
same,Heart rate,Canis familiaris [9],-13%
same,Max delta APD95,Canis familiaris [2],45%
same,Max delta FRP,Canis familiaris [3],24%
same,No. effective,Canis familiaris [10],2
same,Blood pressure,Canis familiaris [11],13%
same,Blood pressure,Canis familiaris [12],3%
same,Min effective dose,Canis familiaris [13],6.5
Cc1c(C)[n+](C)c(C)n1CC(O)c1ccc(NS(C)(=O)=O)cc1.[Cl-] (configuration not stated),Activity,Canis familiaris [1],2.5 µM
same,Max delta APD95,Canis familiaris [2],13%
same,Max delta FRP,Canis familiaris [3],29%
same,Heart rate,Canis familiaris [7],-12%
same,Activity,Canis familiaris [4],Not recorded
same,Blood pressure,Canis familiaris [8],19%
C[n+]1ccn(CC(=O)c2ccc(NS(=O)(=O)C(F)(F)F)cc2)c1,Activity,Canis familiaris [6],Not recorded
same,Max delta APD95,Canis familiaris [2]; Canis lupus familiaris,Minimal effects
same,Max delta FRP,Canis familiaris [3]; [17],Minimal effects
same,Activity,Canis familiaris [4],Not recorded
C[n+]1ccn(CC(O)c2ccccc2)c1.[Br-] (configuration not stated),Activity,Canis familiaris [1],50 µM
same,Max delta APD95,Canis familiaris [2],12%
same,Max delta FRP,Canis familiaris [3],22%
same,Activity,Canis familiaris [4],Not recorded
CCCCCCC[N+](CC)(CC)CCCCc1ccc(Cl)cc1.O=P([O-])(O)O [CLOFILIUM PHOSPHATE],Activity,Canis familiaris [6],Not recorded
same,Blood pressure,Canis familiaris [14],2%
same,Max delta APD95,Canis familiaris [2],39%
same,Max delta FRP,Canis familiaris [3],7%
same,No. effective,Canis familiaris [10],7
same,Heart rate,Canis familiaris [7],-18%
same,Heart rate,Canis familiaris [15],-12%
same,Blood pressure,Canis familiaris [8],-4%
same,Min effective dose,Canis familiaris [13],0.63
same,Activity,Canis familiaris [16],0.26 µM
